# Measured values reported in ChEMBL document CHEMBL5661972, “In vitro biological activity of a novel small-molecule inhibitor of polo-like kinase 1” (Mol Cancer Ther, 2007).
# Columns and labels:
# [1] = molecular target: Proto-oncogene tyrosine-protein kinase Src (Homo sapiens, UniProt P12931); test: Inhibition of c-src (unknown origin)
# NHDF [2] = test: Induction of cell cycle arrest in human HDF cells assessed as accumulation of cells at G1 phase at 1 micromol/L incubated for 72 hrs by propidium iodide staining based flow cytometry analysis (reference value: 85.6 %); format: toxicity; conditions: 1 µM, dose 1 µmol/L
# Procedure, shortened: (§1)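 Cells seeded in six-well plates at densities that keep them in log growth (HDF 120,000, 60,000 or 30,000; H460 100,000, 50,000 or 25,000 per well for 24, 48 or 72 h). Treated with 1 or 3 μmol/L. Floating and adherent cells collected, ethanol-fixed, permeabilized with Triton X-100 and stained with propidium iodide. DNA content read by flow cytometry as % singlet cells.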
# NHDF [3] = test: Induction of cell cycle arrest in human HDF cells assessed as accumulation of cells at G1 phase at 1 micromol/L incubated for 48 hrs by propidium iodide staining based flow cytometry analysis (reference value: 72.8 %); format: toxicity; conditions: 1 µM, dose 1 µmol/L; procedure, shortened: as §1
# [4] = Selectivity ratio of IC50 for cytotoxicity against human HDF cells to IC50 for antiproliferative activity against human RKO cells; format: toxicity, cell-based; conditions: HDF cells versus RKO cells, read-out: Ratio IC50
# NHDF [5] = test: Induction of cell cycle arrest in human HDF cells assessed as accumulation of cells at Sub-2N phase at 1 micromol/L incubated for 72 hrs by propidium iodide staining based flow cytometry analysis (reference value: 0.7 %); format: toxicity; conditions: 1 µM, dose 1 µmol/L; procedure, shortened: as §1
# [6] = Selectivity ratio of IC50 for cytotoxicity against human HDF cells to IC50 for antiproliferative activity against human HN5 cells; format: toxicity, cell-based; conditions: HDF cells versus HN5 cells
# NHDF [7] = test: Induction of cell cycle arrest in human HDF cells assessed as accumulation of cells at >4N phase at 1 micromol/L incubated for 24 hrs by propidium iodide staining based flow cytometry analysis (reference value: 2.4 %); format: toxicity; conditions: 1 µM, dose 1 µmol/L; procedure, shortened: as §1
# NHDF [8] = test: Induction of cell cycle arrest in human HDF cells assessed as accumulation of cells at Sub-2N phase at 3 micromol/L incubated for 72 hrs by propidium iodide staining based flow cytometry analysis (reference value: 0.7 %); format: toxicity; conditions: 3 µM, dose 3 µmol/L; procedure, shortened: as §1
# [9] = Selectivity ratio of IC50 for cytotoxicity against human HDF cells to IC50 for antiproliferative activity against human PC-3 cells; format: toxicity, cell-based; conditions: HDF cells versus PC-3 cells
# NCI-H460 [10] = test: Induction of cell cycle arrest in human NCI-H460 cells assessed as accumulation of cells at S phase at 3 micromol/L incubated for 48 hrs by propidium iodide staining based flow cytometry analysis (reference value: 18.5 %); format: functional; conditions: dose 3 µmol/L, at 3 µM
# NCI-H460 [11] = test: Induction of cell cycle arrest in human NCI-H460 cells assessed as accumulation of cells at S phase at 1 micromol/L incubated for 48 hrs by propidium iodide staining based flow cytometry analysis (reference value: 18.5 %); format: functional; conditions: dose 1 µmol/L, at 1 µM
# NHDF [12] = test: Induction of cell cycle arrest in human HDF cells assessed as accumulation of cells at G2-M phase at 3 micromol/L incubated for 72 hrs by propidium iodide staining based flow cytometry analysis (reference value: 8.2 %); format: toxicity; conditions: 3 µM, dose 3 µmol/L; procedure, shortened: as §1
# NCI-H460 [13] = test: Induction of cell cycle arrest in human NCI-H460 cells assessed as accumulation of cells at G2-M phase at 3 micromol/L incubated for 72 hrs by propidium iodide staining based flow cytometry analysis (reference value: 18.2 %); format: functional; conditions: dose 3 µmol/L
# NHDF [14] = test: Induction of cell cycle arrest in human HDF cells assessed as accumulation of cells at >4N phase at 1 micromol/L incubated for 48 hrs by propidium iodide staining based flow cytometry analysis (reference value: 3.0 %); format: toxicity; conditions: 1 µM, dose 1 µmol/L; procedure, shortened: as §1
# [15] = Selectivity ratio of IC50 for cytotoxicity against human HDF cells to IC50 for antiproliferative activity against human MCF7 cells; format: toxicity, cell-based; conditions: HDF cells versus MCF7 cells, read-out: Ratio IC50
# NCI-H460 [16] = test: Induction of cell cycle arrest in human NCI-H460 cells assessed as accumulation of cells at >4N phase at 1 micromol/L incubated for 72 hrs by propidium iodide staining based flow cytometry analysis (reference value: 0.9 %); format: functional; conditions: dose 1 µmol/L, at 1 µM; procedure, shortened: as §1
# NHDF [17] = test: Induction of cell cycle arrest in human HDF cells assessed as accumulation of cells at S phase at 3 micromol/L incubated for 24 hrs by propidium iodide staining based flow cytometry analysis (reference value: 13.2 %); format: toxicity; conditions: 3 µM, dose 3 µmol/L; procedure, shortened: as §1
# [18] = molecular target: Vascular endothelial growth factor receptor 2 (Homo sapiens, UniProt P35968); test: Inhibition of VEGFR2 (unknown origin)
# Vascular endothelial growth factor receptor 2, sequence (P35968 whole entry): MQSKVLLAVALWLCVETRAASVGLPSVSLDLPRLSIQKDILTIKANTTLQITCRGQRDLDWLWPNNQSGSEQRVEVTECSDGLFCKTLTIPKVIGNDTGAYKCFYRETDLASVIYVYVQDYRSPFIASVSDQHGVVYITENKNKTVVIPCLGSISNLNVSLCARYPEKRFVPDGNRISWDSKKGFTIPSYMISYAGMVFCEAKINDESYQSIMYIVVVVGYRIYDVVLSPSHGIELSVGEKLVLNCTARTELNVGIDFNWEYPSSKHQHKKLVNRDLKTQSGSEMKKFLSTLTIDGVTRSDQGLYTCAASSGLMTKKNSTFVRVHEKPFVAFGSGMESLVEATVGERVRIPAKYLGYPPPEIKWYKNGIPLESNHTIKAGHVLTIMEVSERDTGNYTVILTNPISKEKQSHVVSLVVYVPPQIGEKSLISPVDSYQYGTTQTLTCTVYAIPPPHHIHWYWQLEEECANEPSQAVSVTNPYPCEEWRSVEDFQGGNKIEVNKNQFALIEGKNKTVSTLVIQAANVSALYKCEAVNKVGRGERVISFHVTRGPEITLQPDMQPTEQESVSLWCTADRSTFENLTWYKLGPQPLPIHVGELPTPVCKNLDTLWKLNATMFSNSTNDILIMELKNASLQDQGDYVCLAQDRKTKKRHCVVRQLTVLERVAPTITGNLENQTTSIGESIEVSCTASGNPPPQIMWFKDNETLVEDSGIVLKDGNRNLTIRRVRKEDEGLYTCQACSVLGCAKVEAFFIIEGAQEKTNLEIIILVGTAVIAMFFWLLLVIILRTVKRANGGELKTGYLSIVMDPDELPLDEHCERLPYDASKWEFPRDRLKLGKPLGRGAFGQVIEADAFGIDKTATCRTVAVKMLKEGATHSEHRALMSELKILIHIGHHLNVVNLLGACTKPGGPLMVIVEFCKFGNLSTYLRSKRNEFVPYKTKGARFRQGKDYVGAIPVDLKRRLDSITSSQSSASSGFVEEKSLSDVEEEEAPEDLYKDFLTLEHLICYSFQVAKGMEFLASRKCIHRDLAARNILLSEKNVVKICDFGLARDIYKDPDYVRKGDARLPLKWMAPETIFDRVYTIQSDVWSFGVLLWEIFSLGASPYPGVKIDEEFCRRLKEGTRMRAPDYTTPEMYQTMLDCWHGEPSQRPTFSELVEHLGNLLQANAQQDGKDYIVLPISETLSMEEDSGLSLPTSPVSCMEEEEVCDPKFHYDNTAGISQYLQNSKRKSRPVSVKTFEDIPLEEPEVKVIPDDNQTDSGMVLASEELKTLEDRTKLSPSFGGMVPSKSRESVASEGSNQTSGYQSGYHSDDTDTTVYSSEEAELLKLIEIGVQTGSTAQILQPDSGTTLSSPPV
# [19] = molecular target: Mitogen-activated protein kinase 11 (Homo sapiens, UniProt Q15759); test: Inhibition of p38beta (unknown origin)
# Mitogen-activated protein kinase 11, sequence (Q15759 whole entry): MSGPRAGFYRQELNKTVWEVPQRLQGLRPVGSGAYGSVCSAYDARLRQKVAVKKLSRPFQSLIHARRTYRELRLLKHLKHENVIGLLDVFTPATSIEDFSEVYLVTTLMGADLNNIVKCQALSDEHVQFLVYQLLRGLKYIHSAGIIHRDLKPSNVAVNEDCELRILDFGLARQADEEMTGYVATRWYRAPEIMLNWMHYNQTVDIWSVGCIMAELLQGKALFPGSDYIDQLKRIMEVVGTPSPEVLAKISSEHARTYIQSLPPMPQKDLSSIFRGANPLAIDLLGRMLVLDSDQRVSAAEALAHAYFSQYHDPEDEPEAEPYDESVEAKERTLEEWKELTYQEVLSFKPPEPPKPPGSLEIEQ
# NHDF [20] = test: Induction of cell cycle arrest in human HDF cells assessed as accumulation of cells at G2-M phase at 3 micromol/L incubated for 24 hrs by propidium iodide staining based flow cytometry analysis (reference value: 22.6 %); format: toxicity; conditions: 3 µM, dose 3 µmol/L; procedure, shortened: as §1
# [21] = Selectivity ratio of IC50 for cytotoxicity against human HDF cells to IC50 for antiproliferative activity against human BT-474 cells; format: toxicity, cell-based; conditions: HDF cells versus BT-474 cells, read-out: Ratio IC50
# [22] = Inhibition of CDK2/cyclin A (unknown origin); set-up: species or system Homo sapiens
# NCI-H460 [23] = test: Induction of cell cycle arrest in human NCI-H460 cells assessed as accumulation of cells at >4N phase at 3 micromol/L incubated for 72 hrs by propidium iodide staining based flow cytometry analysis (reference value: 0.9 %); format: functional; conditions: dose 3 µmol/L, at 3 µM; procedure, shortened: as §1
# NHDF [24] = test: Induction of cell cycle arrest in human HDF cells assessed as accumulation of cells at G2-M phase at 1 micromol/L incubated for 48 hrs by propidium iodide staining based flow cytometry analysis (reference value: 14.3 %); format: toxicity; conditions: 1 µM, dose 1 µmol/L; procedure, shortened: as §1
# NCI-H460 [25] = test: Induction of cell cycle arrest in human NCI-H460 cells assessed as accumulation of cells at Sub-2N phase at 3 micromol/L incubated for 72 hrs by propidium iodide staining based flow cytometry analysis (reference value: 2.1 %); format: functional; conditions: dose 3 µmol/L, at 3 µM
# NHDF [26] = test: Cytotoxicity against human HDF cells assessed as outgrowth of cells at 0.37 to 3.3 micromol/L incubated for 72 hrs by methylene blue staining based analysis; format: toxicity, cell-based; conditions: dose 0.37-3.3 µmol/L
# Procedure, shortened: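 HDF seeded at 1,300 and H460 at 600 per well in 96-well plates. After 24 h, exposed to vehicle (0.3% DMSO) or compound at 0.37–30 μmol/L for 72 h. Wells were then washed with PBS and refed with drug-free medium containing gentamicin. Regrowth was followed by methylene blue staining at set time points over 13 days in total.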
# NCI-H460 [27] = test: Induction of cell cycle arrest in human NCI-H460 cells assessed as accumulation of cells at G1 phase at 1 micromol/L incubated for 72 hrs by propidium iodide staining based flow cytometry analysis (reference value: 58.2 %); format: functional; conditions: dose 1 µmol/L, at 1 µM; procedure, shortened: as §1
# NCI-H460 [28] = test: Induction of cell cycle arrest in human NCI-H460 cells assessed as accumulation of cells at G1 phase at 3 micromol/L incubated for 48 hrs by propidium iodide staining based flow cytometry analysis (reference value: 50.9 %); format: functional; conditions: dose 3 µmol/L, at 3 µM
# NCI-H460 [29] = test: Induction of cell cycle arrest in human NCI-H460 cells assessed as accumulation of cells at G1 phase at 1 micromol/L incubated for 48 hrs by propidium iodide staining based flow cytometry analysis (reference value: 50.9 %); format: functional; conditions: dose 1 µmol/L, at 1 µM; procedure, shortened: as §1
# NCI-H460 [30] = test: Induction of cell cycle arrest in human NCI-H460 cells assessed as accumulation of cells at >4N phase at 3 micromol/L incubated for 24 hrs by propidium iodide staining based flow cytometry analysis (reference value: 1.2 %); format: functional; conditions: dose 3 µmol/L, at 3 µM; procedure, shortened: as §1
# Proto-oncogene tyrosine-protein kinase Src, sequence (P12931 2-536 limits assumed): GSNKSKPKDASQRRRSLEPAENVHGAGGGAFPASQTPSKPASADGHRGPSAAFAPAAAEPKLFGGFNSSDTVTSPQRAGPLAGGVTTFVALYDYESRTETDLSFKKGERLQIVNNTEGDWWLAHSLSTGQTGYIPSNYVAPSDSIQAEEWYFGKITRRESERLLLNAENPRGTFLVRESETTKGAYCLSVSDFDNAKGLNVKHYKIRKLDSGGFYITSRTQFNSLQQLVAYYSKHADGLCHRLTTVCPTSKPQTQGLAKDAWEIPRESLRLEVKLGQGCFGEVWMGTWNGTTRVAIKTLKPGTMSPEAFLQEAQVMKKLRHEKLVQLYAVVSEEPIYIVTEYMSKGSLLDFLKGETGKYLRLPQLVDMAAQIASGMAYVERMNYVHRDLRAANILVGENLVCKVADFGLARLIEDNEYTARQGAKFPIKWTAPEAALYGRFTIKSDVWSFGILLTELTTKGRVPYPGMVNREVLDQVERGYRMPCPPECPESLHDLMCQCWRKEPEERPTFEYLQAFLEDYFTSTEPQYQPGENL
smiles,measurement,setting,value
COc1cc2ncn(-c3cc(OCc4ccccc4C(F)(F)F)c(C(N)=O)s3)c2cc1OC [GW843682X],IC50,[1],> 10 µM
same,Activity,NHDF [2],66.2%
same,Activity,NHDF [3],55.3%
same,selectivity ratio,[4],> 10
same,Activity,NHDF [5],1.3%
same,selectivity ratio,[6],9
same,Activity,NHDF [7],3.5%
same,Activity,NHDF [8],9.1%
same,selectivity ratio,[9],0.9
same,Activity,NCI-H460 [10],8%
same,Activity,NCI-H460 [11],24.3%
same,Activity,NHDF [12],52.7%
same,Activity,NCI-H460 [13],4.7%
same,Activity,NHDF [14],6.4%
same,selectivity ratio,[15],> 10
same,Activity,NCI-H460 [16],58.6%
same,Activity,NHDF [17],4.2%
same,IC50,[18],0.36 µM
same,IC50,[19],> 10 µM
same,Activity,NHDF [20],65.6%
same,selectivity ratio,[21],> 10
same,IC50,[22],7.6 µM
same,Activity,NCI-H460 [23],51%
same,Activity,NHDF [24],27%
same,Activity,NCI-H460 [25],30%
same,Activity,NHDF [26],Toxic
same,Activity,NCI-H460 [27],2.5%
same,Activity,NCI-H460 [28],7.5%
same,Activity,NCI-H460 [29],8.9%
same,Activity,NCI-H460 [30],6.2%
